Series [1] relates to HaCaT. Nature of the series: Cytotoxicity against human HaCaT cells assessed as LDH release at 2 uM after 4 hrs. Format: cell-based. In short, it runs like this:
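HaCaT cells were exposed to test compound for 4 h at 37 °C. Extracellular LDH activity was measured by the UV method with pyruvate and NADH and expressed in mU/mL. The vehicle control was 0.2% DMSO in culture medium, and Brij 35 with ultrasound was the positive control. N = 3, SD < 10%.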
(Release of lactate dehydrogenase indicates damage to the cell membrane.)

Series [2] deals with Radical scavenging activity. Briefly: Antioxidant activity assessed as DPPH free radical scavenging activity by spectrophotometry. In kind it is functional. In outline:
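DPPH radical decrease read spectrophotometrically as absorbance at 520 nm. Percent interaction = (1 − test absorbance/control absorbance) × 100, with test means from N = 3 and control means from N = 8. EC50 is the concentration giving a 50% drop in DPPH absorbance, obtained by nonlinear regression. NDGA and α-tocopherol served as positive controls.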

Series [3] relates to HaCaT. Briefly: Antiproliferative activity against human HaCaT cells after 48 hrs by phase contrast microscopy. Format: functional, cell-based. In outline:
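HaCaT human keratinocytes were grown in DMEM with 10% fetal calf serum, penicillin and streptomycin at 37 °C under 8% CO2. After 48 h of exposure, dispersed cells were counted by phase-contrast microscopy. Inhibition = (1 − test/control) × 100, with test N = 3 and control N = 6–8. Significance was tested by Student's t-test. IC50 was obtained by nonlinear regression.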

Some results are limits rather than exact numbers.

Broadly, the EC50 is the concentration giving half of the maximal effect. For orientation: IC50 means the concentration that gives 50% inhibition.

Consider `O=C1c2cccc(Cl)c2Cc2c(Cl)cccc21`, for which the Activity in series [1] is 64.4 mU/ml. In addition, the EC50 in series [2] turned out to be 29.5 µM.
In turn, `O=C1c2cccc(Cl)c2C(Cc2ccccc2Cl)c2c(Cl)cccc21` had an IC50 in series [3] of 30 µM. Also, the EC50 in series [2] was over 50 µM.
On the same counts, the results for `O=C1c2cccc(Cl)c2C(Cc2ccc(Cl)cc2)c2c(Cl)cccc21` are 36 µM and over 50 µM.
For `COc1ccccc1CC1c2c(Cl)cccc2C(=O)c2cccc(Cl)c21`, in that order: over 50 µM and over 50 µM.
In the case of `COc1cccc(CC2c3c(Cl)cccc3C(=O)c3cccc(Cl)c32)c1`, in series [1], the Activity is given as 65 mU/ml. It took 2 µM to reach half-maximal inhibition in series [3] (IC50). The EC50 in series [2] was over 50 µM.
On the same counts, the results for `COc1ccc(CC2c3c(Cl)cccc3C(=O)c3cccc(Cl)c32)cc1` are 57.6 mU/ml, 5 µM and over 50 µM.
On the same counts, the results for `COc1ccc(CC2c3c(Cl)cccc3C(=O)c3cccc(Cl)c32)cc1OC` are 68.4 mU/ml, 5 µM and over 50 µM.
Regarding `COc1cc(CC2c3c(Cl)cccc3C(=O)c3cccc(Cl)c32)cc(OC)c1`, in series [3], the IC50 came out at 24 µM. For the same molecule, the EC50 in series [2] is over 50 µM.
For `COc1cc(CC2c3c(Cl)cccc3C(=O)c3cccc(Cl)c32)cc(OC)c1OC`, in that order: over 50 µM and over 50 µM.
On the same counts, the results for `O=C1c2cccc(Cl)c2C(Cc2ccccc2[N+](=O)[O-])c2c(Cl)cccc21` are over 50 µM and over 50 µM.
On to `O=C1c2cccc(Cl)c2C(Cc2cccc([N+](=O)[O-])c2)c2c(Cl)cccc21`, for which, in series [1], the Activity is given as 69.9 mU/ml. In addition, half-maximal inhibition in series [3] (IC50) was put at 5 µM. For the same molecule, in series [2], the EC50 was over 50 µM.
Consider `O=C1c2cccc(Cl)c2C(Cc2ccc([N+](=O)[O-])cc2)c2c(Cl)cccc21`, for which, in series [3], the IC50 is over 50 µM. The EC50 in series [2] is over 50 µM.
The molecule `O=C1c2cccc(Cl)c2C(Cc2ccc([N+](=O)[O-])cc2[N+](=O)[O-])c2c(Cl)cccc21` had an IC50 in series [3] of 17 µM. For the same molecule, the EC50 in series [2] was over 50 µM.
For `O=C1c2cccc(Cl)c2C(Cc2cccc(OCc3ccccc3)c2)c2c(Cl)cccc21`, in that order: 22 µM and over 50 µM.
`O=C1c2cccc(Cl)c2C(Cc2ccc(OCc3ccccc3)cc2)c2c(Cl)cccc21`: in series [3], it took 36 µM to reach half-maximal inhibition (IC50). Besides, in series [2], the EC50 was over 50 µM.
For `O=C1c2cccc(Cl)c2C(Cc2ccc(OCc3ccccc3)c(OCc3ccccc3)c2)c2c(Cl)cccc21`, in series [3], the IC50 is over 50 µM. For the same molecule, the EC50 in series [2] is over 50 µM.
Turning to `COc1ccc(CC2c3c(Cl)cccc3C(=O)c3cccc(Cl)c32)cc1OCc1ccccc1`, the IC50 in series [3] was over 50 µM. For the same molecule, the EC50 in series [2] was over 50 µM.
`O=C1c2cccc(Cl)c2C(Cc2cccc(O)c2)c2c(Cl)cccc21` registered an IC50 in series [3] of 15 µM. The EC50 in series [2] is over 50 µM.
For `O=C1c2cccc(Cl)c2C(Cc2ccc(O)cc2)c2c(Cl)cccc21`, in that order: 19 µM and over 50 µM.
Consider `O=C1c2cccc(Cl)c2C(Cc2ccc(O)c(O)c2)c2c(Cl)cccc21`, for which the Activity in series [1] worked out at 76.6 mU/ml. Also, the half-inhibitory concentration (IC50) in series [3] was determined as 18 µM. Also, the EC50 in series [2] worked out at 6.3 µM.
On the same counts, the results for `COc1ccc(CC2c3c(Cl)cccc3C(=O)c3cccc(Cl)c32)cc1O` are 69.5 mU/ml, 0.7 µM and over 50 µM.
With `O=C1c2cccc(Cl)c2C(c2ccccc2)c2c(Cl)cccc21`, the half-maximal inhibitory concentration (IC50) in series [3] was over 50 µM. Further, the EC50 in series [2] is over 50 µM.
Take `Cc1ccc(C2c3c(Cl)cccc3C(=O)c3cccc(Cl)c32)cc1`: the IC50 in series [3] was over 50 µM. Moreover, the EC50 in series [2] was over 50 µM.
As to `O=C1c2cccc(Cl)c2C(Cc2ccccc2)c2c(Cl)cccc21`, in series [1], the Activity was found to be 69.6 mU/ml. The same molecule came in with an IC50 in series [3] of 4.3 µM. Besides, the EC50 in series [2] is over 50 µM.
As for `COc1ccc(OC)c(CC2c3c(Cl)cccc3C(=O)c3cccc(Cl)c32)c1`, the Activity in series [1] was found to be 60.6 mU/ml. This molecule also returned a half-maximal inhibitory concentration (IC50) in series [3] of 3.8 µM. Also, the EC50 in series [2] was over 50 µM.
Molecule `COc1ccc(C2c3c(Cl)cccc3C(=O)c3cccc(Cl)c32)cc1` displayed a concentration for half-maximal inhibition (IC50) in series [3] of 20 µM. Further, the EC50 in series [2] is over 50 µM.
For `Cc1ccc(CC2c3c(Cl)cccc3C(=O)c3cccc(Cl)c32)cc1`, in that order: 44 µM and over 50 µM.
For `O=C1c2cccc(Cl)c2C(Cc2ccc(C(F)(F)F)cc2)c2c(Cl)cccc21`, in that order: 25 µM and over 50 µM.
`O=C1c2c(O)cccc2Cc2cccc(O)c21` [ANTHRALIN]: the Activity in series [1] stood at 122.8 mU/ml. Further, the EC50 in series [2] was 16.7 µM.
